Molecular target: Sigma 2 receptor
Assay: Binding affinity for sigma 2 opioid receptor, measured on rat liver membranes using [3H]- DTG as radioligand in the presence of (+)-pentazocine
Design: species or system Membrane
Summary of the method: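 Rat liver P2 membranes (male Sprague-Dawley, 300-350 g; 35 µg protein) incubated with 3 nM [3H]DTG plus 100 nM (+)-pentazocine masking σ1 sites, in 50 mM Tris-HCl pH 8.0, 120 min, 25 °C. Test compounds at 0.005-1000 nM (eight concentrations). Nonspecific binding defined with 5 µM DTG. Filtration, scintillation counting. IC50 by nonlinear regression, generally in triplicate. Ki from at least three experiments.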

SMILES	Ki [nM]
O=C(Cc1ccccc1)NC1CCN(CCc2ccccc2)CC1	107
COc1ccc2[nH]cc(CC(=O)NC3CCN(Cc4ccccc4)CC3)c2c1	> 1000
O=C(Cc1cccc(Br)c1)NC1CCN(Cc2cccc(I)c2)CC1	59.3
O=C(Cc1cccc(Br)c1)NC1CCN(Cc2ccc(I)cc2)CC1	90.3
O=C(Cc1ccc2ccccc2c1)NC1CCN(Cc2ccccc2)CC1	112
O=C(Cc1ccccc1)NC1CCN(Cc2ccc(F)c(F)c2)CC1	232
O=C(Cc1cccc(F)c1)NC1CCN(Cc2ccc(I)cc2)CC1	168
O=C(Cc1ccccn1)NC1CCN(Cc2ccccc2)CC1	> 1000
O=C(Cc1c[nH]c2ccccc12)NC1CCN(Cc2ccccc2)CC1	> 1000
O=C(Cc1cccc(F)c1)NC1CCN(Cc2ccc(F)cc2)CC1	31
O=C(Cc1ccccc1)NC1CCN(Cc2ccccc2F)CC1	683
O=C(Cc1ccccc1)NC1CCN(Cc2ccc3c(c2)OCO3)CC1	171
O=C(Cc1c[nH]cn1)NC1CCN(Cc2ccccc2)CC1	> 1000
O=C(Cc1ccccc1)NC1CCN(Cc2ccc(I)cc2)CC1	694
O=C(Cc1cccc(Cl)c1)NC1CCN(Cc2cccc(I)c2)CC1	30.3
O=C(Cc1cc(=O)oc2cc(O)ccc12)NC1CCN(Cc2ccccc2)CC1	> 1000
O=C(Cc1ccccc1)NC1CCN(Cc2ccc(F)cc2)CC1	82.9
OC(CCCN1CCC(O)(c2ccc(Cl)cc2)CC1)c1ccc(F)cc1 (stereo not given) [HYDROXYHALOPERIDOL]	28.6
O=C(Cc1cccc2ccccc12)NC1CCN(Cc2ccccc2)CC1	39.4
O=C(Cc1cccnc1)NC1CCN(Cc2ccccc2)CC1	> 1000
O=C(Cc1ccccc1)NC1CCN(Cc2ccc([N+](=O)[O-])cc2)CC1	319
O=C(Cc1ccccc1F)NC1CCN(Cc2cccc(I)c2)CC1	181
O=C(Cc1ccccc1)NC1CCN(Cc2cccc(C(F)(F)F)c2)CC1	513

SMILES	Ki [nM]
COc1ccc2c(c1)C(CC(=O)NC1CCN(Cc3ccccc3)CC1)CC2=O (stereo not given)	416
O=C(Cc1cccc(Cl)c1)NC1CCN(Cc2ccc(F)cc2)CC1	9.38
O=C(Cc1ccccc1)NC1CCN(Cc2cccc(F)c2)CC1	> 1000
O=C(Cc1ccccc1)NC1CCN(Cc2ccc3ccccc3c2)CC1	189
O=C(Cc1ccncc1)NC1CCN(Cc2ccccc2)CC1	> 1000
O=C(Cc1ccc(I)cc1)NC1CCN(Cc2ccccc2)CC1	61.3
O=C(Cc1cccc(Cl)c1)NC1CCN(Cc2ccc(I)cc2)CC1	257
O=C(Cc1ccccc1F)NC1CCN(Cc2ccc(F)cc2)CC1	140
O=C(CSc1ncccn1)NC1CCN(Cc2ccccc2)CC1	> 1000
O=C(Cc1cccc(Br)c1)NC1CCN(Cc2ccc(F)cc2)CC1	6.06
O=C(Cc1ccccc1)NC1CCN(Cc2ccccc2C(F)(F)F)CC1	> 1000
O=C(Cc1ccccc1F)NC1CCN(Cc2ccc(I)cc2)CC1	233
O=C(Cc1ccccc1)NC1CCN(Cc2ccc(Cl)c(Cl)c2)CC1	423
O=C(Cc1cccs1)NC1CCN(Cc2ccccc2)CC1	393
O=C(Cc1ccccc1)NC1CCN(Cc2ccccc2)CC1	240
O=C(Cc1ccccc1)NC1CCN(Cc2ccccc2I)CC1	631
O=C(Cc1ccccc1)NC1CCN(Cc2cccc(I)c2)CC1	191
O=C(Cc1ccccc1)NC1CCN(Cc2ccc(C(F)(F)F)cc2)CC1	300
O=C(Cc1cccc(F)c1)NC1CCN(Cc2cccc(I)c2)CC1	50.3
O=C(Cc1c[nH]c2ccc(Br)cc12)NC1CCN(Cc2ccccc2)CC1	678
O=C(Cc1ccsc1)NC1CCN(Cc2ccccc2)CC1	337
O=C(Nc1cccc2ccccc12)NC1CCN(Cc2ccccc2)CC1	25

— ChEMBL document CHEMBL1134305, “Synthesis and structure-activity relationships of N-(1-benzylpiperidin-4-yl)arylacetamide analogues as potent sigma1 receptor ligands” (J Med Chem, 2001)
